The source made the active and inactive calls. No cut-off for these calls is given here.
Legend:
[1] = system: B16-F10; assay: Cytotoxicity against mouse B16F10 cells assessed as reduction in cell viability after 48 hrs by MTT assay; assay type: functional, cell-based; settings: B16-F10, 48 h
[2] = system: PBL; assay: Cytotoxicity against acute leukemia patient-derived PBL cells assessed as reduction in cell viability after 24 hrs; assay type: functional, cell-based; settings: Homo sapiens
How it was run: (§1)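 Mononuclear cells from acute leukemia patient samples (peripheral blood or bone marrow, taken before first treatment at diagnosis or relapse) isolated by Ficoll-Hypaque.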

[3] = system: Jurkat; assay: Induction of apoptosis in human Jurkat cells assessed as increase in FasR expression at 33.7 uM after 12 hrs by flow cytometric analysis relative to control; assay type: functional
[4] = system: K562; assay: Induction of apoptosis in human K562 cells assessed as reduction in cells with intact mitochondrial membrane potential at 55.7 uM after 12 hrs by flow cytometric analysis relative to control; assay type: functional; design: scale not given: the % may be the effect or the level left
[5] = system: Jurkat; assay: Induction of apoptosis in human Jurkat cells assessed as decrease in survivin level at 33.7 uM after 12 hrs by flow cytometric analysis relative to control; assay type: functional
[6] = system: Jurkat; assay: Induction of apoptosis in human Jurkat cells assessed as increase in membrane blebbing at 33.7 uM by acridine orange/ethidium bromide staining-based fluorescence microscopic analysis; assay type: functional, cell-based
[7] = system: PBMC; assay: Cytotoxicity against human PBMC assessed as reduction in cell viability after 72 hrs by MTT assay; assay type: cell-based
[8] = system: Jurkat; assay: Induction of apoptosis in human Jurkat cells at 33.7 uM after 12 hrs by Annexin-V FITC staining-based flow cytometry relative to control; assay type: functional
[9] = system: Jurkat; assay: Induction of apoptosis in human Jurkat cells assessed as increase in AIF release at 33.7 uM after 12 hrs by flow cytometric analysis relative to control; assay type: functional
[10] = system: PBMC; assay: Cytotoxicity against human PBMC assessed as reduction in cell viability after 48 hrs by MTT assay; assay type: cell-based
[11] = Selectivity index, ratio of IC50 for human PBMC to IC50 for human Daudi cells after 24 hrs
How it was run: (§2)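 MTT viability after 24 h exposure to 1-100µM; untreated control OD taken as 100%. IC50 by curve fitting in each line and in PBMC from six healthy donors (Ficoll-Hypaque). SI = IC50 PBMC / IC50 tumor line; SI ≥5 high, 2–5 moderate, <2 low.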

[12] = system: Daudi; assay: Cytotoxicity against human Daudi cells assessed as reduction in cell viability after 72 hrs by MTT assay; assay type: functional, cell-based
[13] = Hemolytic activity in human RBC at 12 times IC50 relative to control; assay type: ADME, cell-based, Erythrocyte; settings: red blood cells (erythrocytes), read-out: Activity
How it was run: (§3)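 RBC from healthy non-smoking volunteers incubated with increasing concentrations of the selected pyrazolines. Saline served as the 0% lysis control and distilled water as the 100% lysis control. Percent hemolysis calculated relative to these controls.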

[14] = system: K562; assay: Induction of apoptosis in human K562 cells assessed as increase in chromatin condensation at 55.7 uM by acridine orange/ethidium bromide staining-based fluorescence microscopic analysis; assay type: functional, cell-based
[15] = system: Jurkat; assay: Cytotoxicity against human Jurkat cells assessed as reduction in cell viability after 72 hrs by MTT assay; assay type: functional, cell-based
[16] = system: Jurkat; assay: Induction of apoptosis in human Jurkat cells assessed as increase in loss of membrane integrity at 33.7 uM by acridine orange/ethidium bromide staining-based fluorescence microscopic analysis; assay type: functional, cell-based
[17] = system: K562; assay: Induction of apoptosis in human K562 cells assessed as increase in FasR expression at 55.7 uM after 12 hrs by flow cytometric analysis relative to control; assay type: functional
[18] = Hemolytic activity in human RBC at 15 times IC50 relative to control; assay type: ADME, cell-based, Erythrocyte; settings: red blood cells (erythrocytes), read-out: Activity; how it was run: as §3
[19] = system: Jurkat; assay: Cytotoxicity against human Jurkat cells assessed as reduction in cell viability after 24 hrs by MTT assay; assay type: functional, cell-based
How it was run: (§4)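 MTT viability after 24 h exposure. Cells seeded at 5x10^4 per well and tested at 1-100 µM. Optical density of untreated cells set as 100% viable. IC50 derived by curve fitting. PBMC from healthy non-smoking volunteers, isolated by Ficoll-Hypaque.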

[20] = system: K562; assay: Induction of apoptosis in human K562 cells assessed as decrease in survivin level at 55.7 uM after 12 hrs by flow cytometric analysis relative to control; assay type: functional
[21] = system: K562; assay: Induction of apoptosis in human K562 cells assessed as increase in loss of membrane integrity at 55.7 uM by acridine orange/ethidium bromide staining-based fluorescence microscopic analysis; assay type: functional, cell-based
[22] = system: Daudi; assay: Cytotoxicity against human Daudi cells assessed as reduction in cell viability after 48 hrs by MTT assay; assay type: functional, cell-based
[23] = Hemolytic activity in human RBC at 9 times IC50 relative to control; assay type: ADME, cell-based, Erythrocyte; settings: red blood cells (erythrocytes), read-out: Activity; how it was run: as §3
[24] = system: K562; assay: Cytotoxicity against human K562 cells assessed as reduction in cell viability after 48 hrs by MTT assay; assay type: functional, cell-based; settings: K562, 48 h
[25] = Selectivity index, ratio of IC50 for human PBMC to IC50 for mouse B16F10 cells after 24 hrs; assay type: toxicity; settings: PBMC versus B16F10 cells, read-out: Ratio IC50; how it was run: as §2
[26] = system: Jurkat; assay: Induction of apoptosis in human Jurkat cells assessed as increase in Bax expression at 33.7 uM after 12 hrs by flow cytometric analysis relative to control; assay type: functional
[27] = system: Jurkat; assay: Cytotoxicity against human Jurkat cells assessed as reduction in cell viability after 48 hrs by MTT assay; assay type: functional, cell-based
[28] = system: Jurkat; assay: Induction of apoptosis in human Jurkat cells assessed as increase in chromatin condensation at 33.7 uM by acridine orange/ethidium bromide staining-based fluorescence microscopic analysis; assay type: functional, cell-based
[29] = system: K562; assay: Induction of apoptosis in human K562 cells assessed as increase in membrane blebbing at 55.7 uM by acridine orange/ethidium bromide staining-based fluorescence microscopic analysis; assay type: functional, cell-based
[30] = system: K562; assay: Cytotoxicity against human K562 cells assessed as reduction in cell viability after 24 hrs by MTT assay; assay type: functional, cell-based; settings: K562, 24 h; how it was run: as §4
[31] = system: Jurkat; assay: Induction of DNA fragmentation in human Jurkat cells assessed as increase in ladder formation at 33.7 uM after 12 hrs by ethidium bromide staining based agarose gel electrophoresis method; assay type: functional, cell-based
[32] = system: Jurkat; assay: Antiproliferative activity against human Jurkat cells assessed as reduction in KI-67 expression at 33.7 uM after 12 hrs by flow cytometric analysis; assay type: functional, cell-based
[33] = system: K562; assay: Antiproliferative activity against human K562 cells assessed as reduction in KI-67 expression at 55.7 uM after 12 hrs by flow cytometric analysis; assay type: functional, cell-based
[34] = system: K562; assay: Induction of apoptosis in human K562 cells assessed as increase in caspase-3 expression at 55.7 uM after 12 hrs by flow cytometric analysis; assay type: functional, cell-based
[35] = Hemolytic activity in human RBC at 2 times IC50 relative to control; assay type: ADME, cell-based, Erythrocyte; settings: red blood cells (erythrocytes), read-out: Activity; how it was run: as §3
[36] = system: Jurkat; assay: Induction of apoptosis in human Jurkat cells assessed as reduction in cells with intact mitochondrial membrane potential at 33.7 uM after 12 hrs by flow cytometric analysis relative to control; assay type: functional; design: scale not given: the % may be the effect or the level left
[37] = system: K562; assay: Cytotoxicity against human K562 cells assessed as reduction in cell viability after 72 hrs by MTT assay; assay type: functional, cell-based; settings: K562, 72 h
[38] = Hemolytic activity in human RBC at 1 time IC50 relative to control; assay type: ADME, cell-based, Erythrocyte; settings: red blood cells (erythrocytes), read-out: Activity; how it was run: as §3
[39] = system: Jurkat; assay: Induction of apoptosis in human Jurkat cells assessed as increase in caspase-3 expression at 33.7 uM after 12 hrs by flow cytometric analysis relative to control; assay type: functional
[40] = Selectivity index, ratio of IC50 for human PBMC to IC50 for human K562 cells after 24 hrs; assay type: toxicity; settings: PBMC versus K562 cells, read-out: Ratio IC50; how it was run: as §2
[41] = system: PBMC; assay: Cytotoxicity against human PBMC assessed as reduction in cell viability after 24 hrs by MTT assay; assay type: cell-based
[42] = (§5) Cytotoxicity against acute leukemia patient-derived bone marrow cells assessed as reduction in cell viability after 24 hrs; assay type: functional, cell-based; settings: Homo sapiens; how it was run: as §1
[43] = species on record: Homo sapiens; assay: as §5; assay type: functional, cell-based; how it was run: as §1
[44] = system: Jurkat; assay: Cell cycle arrest in human Jurkat cells assessed as increase in accumulation at S phase at 33.7 uM after 12 hrs by propidium iodide/RNAse staining based flow cytometric analysis; assay type: functional
[45] = system: Daudi; assay: Cytotoxicity against human Daudi cells assessed as reduction in cell viability after 24 hrs by MTT assay; assay type: functional, cell-based; how it was run: as §4
[46] = system: B16-F10; assay: Cytotoxicity against mouse B16F10 cells assessed as reduction in cell viability after 72 hrs by MTT assay; assay type: functional, cell-based; settings: B16-F10, 72 h
[47] = Selectivity index, ratio of IC50 for human PBMC to IC50 for human Jurkat cells after 24 hrs; assay type: toxicity; settings: PBMC versus Jurkat cells, read-out: Ratio IC50; how it was run: as §2
[48] = Hemolytic activity in human RBC at 3 times IC50 relative to control; assay type: ADME, cell-based, Erythrocyte; settings: red blood cells (erythrocytes), read-out: Activity; how it was run: as §3
[49] = system: K562; assay: Cell cycle arrest in human K562 cells assessed as increase in accumulation at G0/G1 phase at 55.7 uM after 12 hrs by propidium iodide/RNAse staining based flow cytometric analysis relative to control; assay type: functional
[50] = system: K562; assay: Induction of apoptosis in human K562 cells at 55.7 uM after 12 hrs by Annexin-V FITC staining-based flow cytometry relative to control; assay type: functional
[51] = system: B16-F10; assay: Cytotoxicity against mouse B16F10 cells assessed as reduction in cell viability after 24 hrs by MTT assay; assay type: functional, cell-based; settings: B16-F10, 24 h; how it was run: as §4
[52] = system: K562; assay: Induction of apoptosis in human K562 cells assessed as increase in Bax expression at 55.7 uM after 12 hrs by flow cytometric analysis relative to control; assay type: functional

COc1cc(C2=NN(C(C)=O)C(c3ccc4ccccc4c3)C2)cc(OC)c1OC (stereo not drawn)
IC50 [1]: 56.6 µM
Activity [2]: Dose-dependent effect
IC50 [2]: 27.7 to 139 µM
Activity [3]: 30.3%
Activity [4]: 26%
Activity [5]: 21.4%
Activity [6]: Active
IC50 [7]: 55.3 µM
Activity [8]: 29.2%
Activity [9]: 6%
IC50 [10]: 105 µM
Ratio IC50 [11]: 10.7
IC50 [12]: 5.1 µM
hemolysis at 12 times IC50 [13]: 3.2%
Activity [14]: Active
IC50 [15]: 25.3 µM
Activity [16]: Active
Activity [17]: 34.3%
hemolysis at 15 times IC50 [18]: 6.4%
IC50 [19]: 33.7 µM
Activity [20]: 22.2%
Activity [21]: Active
IC50 [22]: 20.2 µM
hemolysis at 9 times IC50 [23]: 2.4%
IC50 [24]: 21.9 µM
selectivity ratio at 24 h [25]: 6.9
Activity [26]: 20.5%
IC50 [27]: 27.7 µM
Activity [28]: Active
Activity [29]: Active
IC50 [30]: 55.7 µM
Activity [31]: Active
Activity [32]: Active
Activity [33]: Active
Activity [34]: inactive
hemolysis at 2 times IC50 [35]: 1.5%
Activity [36]: 41%
IC50 [37]: 15.5 µM
hemolysis at 1 times IC50 [38]: 1.9%
Activity [39]: 6.6%
selectivity ratio at 24 h [40]: 8.9
IC50 [41]: 497 µM
IC50 [42]: 16.2 to 44.6 µM
Activity [43]: Dose-dependent effect
Activity [44]: inactive
IC50 [45]: 46.2 µM
IC50 [46]: 23.3 µM
selectivity ratio at 24 h [47]: 14.7
hemolysis at 3 times IC50 [48]: 1.6%
Activity [49]: 7.4%
Activity [50]: 18.8%
IC50 [51]: 72.3 µM
Activity [52]: 16.8%
